Data reported in ChEMBL document CHEMBL6078712, “Triterpenoid phthalimides as selective anti-cancer agents targeting mitochondrial apoptosis” (Eur J Med Chem, 2025).

Tests used:
[1] = tested on: K562; assay: Cytotoxicity against human K562 cells assessed as inhibition of cell growth incubated for 72 hrs by MTS assay; format: functional, cell-based; settings: K562, 72 h
Method in brief: (§1)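 MTS assay on eight human cancer lines and two non-tumour fibroblast lines. IC50 is the concentration that inhibits cell growth by 50 %. SD typically up to 15 % of the mean.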

[2] = tested on: CCRF-CEM; assay: Cytotoxicity against human CCRF-CEM cells assessed as inhibition of cell growth incubated for 72 hrs by MTS assay; format: functional, cell-based; method in brief: as §1
[3] = tested on: HCT 116 TP53(-/-); assay: Cytotoxicity against human HCT116-p53-null cells assessed as inhibition of cell growth incubated for 72 hrs by MTS assay; format: functional, cell-based; method in brief: as §1
[4] = tested on: A549; assay: Cytotoxicity against human A549 cells assessed as inhibition of cell growth incubated for 72 hrs by MTS assay; format: functional, cell-based; settings: A549, 72 h; method in brief: as §1
[5] = tested on: U2OS; assay: Cytotoxicity against human U2OS cells assessed as inhibition of cell growth incubated for 72 hrs by MTS assay; format: functional, cell-based; method in brief: as §1
[6] = tested on: HCT-116; assay: Cytotoxicity against human HCT-116 cells assessed as inhibition of cell growth incubated for 72 hrs by MTS assay; format: functional, cell-based; settings: HCT-116, 72 h; method in brief: as §1
[7] = Cytotoxicity against human K562-Tax cells assessed as inhibition of cell growth incubated for 72 hrs by MTS assay; format: functional, cell-based; method in brief: as §1
[8] = Cytotoxicity against human BJ cells assessed as inhibition of cell growth incubated for 72 hrs by MTS assay; format: toxicity, cell-based; method in brief: as §1
[9] = tested on: CEM-DNR; assay: Cytotoxicity against human CEM-DNR cells assessed as inhibition of cell growth incubated for 72 hrs by MTS assay; format: functional, cell-based; method in brief: as §1
[10] = Cytotoxicity against human MRC5 cells assessed as inhibition of cell growth incubated for 72 hrs by MTS assay; format: toxicity, cell-based; method in brief: as §1

Compound | IC50 [1] | IC50 [2] | IC50 [3] | IC50 [4] | IC50 [5] | IC50 [6] | IC50 [7] | IC50 at 72 h [8] | IC50 [9] | IC50 at 72 h [10]
COc1ccc(N2C(=O)c3ccc([C@@H]4CC[C@]5(COC(C)=O)CC[C@]6(C)[C@H](CC[C@@H]7[C@@]8(C)CC[C@H](OC(C)=O)C(C)(C)[C@@H]8CC[C@]76C)[C@@H]45)cc3C2=O)cc1 | > 50 µM | > 50 µM | > 50 µM | > 50 µM | > 50 µM | > 50 µM | > 50 µM | > 50 µM | > 50 µM | > 50 µM
CC(=O)OC[C@]12CC[C@@H](c3ccc4c(c3)C(=O)NC4=O)[C@@H]1[C@H]1CC[C@@H]3[C@@]4(C)CC[C@H](OC(C)=O)C(C)(C)[C@@H]4CC[C@@]3(C)[C@]1(C)CC2 | > 50 µM | > 50 µM | > 50 µM | > 50 µM | > 50 µM | > 50 µM | > 50 µM | > 50 µM | > 50 µM | > 50 µM
COC(=O)c1ccc([C@@H]2CC[C@]3(C(=O)O)CC[C@]4(C)[C@H](CC[C@@H]5[C@@]6(C)CC[C@H](O)C(C)(C)[C@@H]6CC[C@]54C)[C@@H]23)cc1C(=O)OC | 13.8 µM | 14.1 µM | 16.2 µM | 11.1 µM | 19.6 µM | 16.6 µM | 11.5 µM | 31.1 µM | 11.5 µM | 25.3 µM
COC(=O)c1cc([C@@H]2CC[C@]3(C(=O)O)CC[C@]4(C)[C@H](CC[C@@H]5[C@@]6(C)CC[C@H](O)C(C)(C)[C@@H]6CC[C@]54C)[C@@H]23)cc(-c2ccccc2)c1C(=O)OC | 6.12 µM | 6.3 µM | 6.17 µM | 4.44 µM | 9.94 µM | 5.46 µM | 4.36 µM | 36.3 µM | 4.85 µM | 30.2 µM
